Test results published in ChEMBL document CHEMBL1144360, “Phenazine 5,10-dioxide derivatives as hypoxic selective cytotoxins” (2005).
Where “and” joins values, the source holds several entries; their conditions need not be identical. Equal entries are not always repeated.

Tests used:
Assay type in all cases: functional, Cricetulus griseus
Cricetinae gen. sp. [1] = assay: In vitro survival fraction of V79 cells after 2 hours upon treatment with compound under hypoxia at 20 uM; design: unit: %
How it was run: (§1)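 Clonogenic assay on V79 suspension cultures gassed with air (aerobic) or nitrogen (hypoxia), exposed to compound for 2 h. Colony survival expressed as survival fraction relative to untreated control under the same gas condition. Assays run in duplicate with at least three repetitions; reported value is the mean of two separate experiments.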

Cricetinae gen. sp. [2] = assay: In vitro survival fraction of V79 cells after 2 hours upon treatment with compound in air at 20 uM; design: unit: %; how it was run: as §1
Cricetinae gen. sp. [3] = assay: In vitro survival fraction of V79 cells after 2 hours upon treatment with compound in air at 10 uM; design: unit: %; how it was run: as §1
Cricetinae gen. sp. [4] = assay: In vitro survival fraction of V79 cells after 2 hours upon treatment with compound under hypoxia at 10 uM; design: unit: %; how it was run: as §1
Cricetinae gen. sp. [5] = assay: In vitro survival fraction of V79 cells after 2 hours upon treatment with compound under hypoxia at 5 uM; how it was run: as §1
Cricetinae gen. sp. [6] = assay: In vitro survival fraction of V79 cells after 2 hours upon treatment with compound in air at 5 uM; how it was run: as §1

Cc1ccc2nc3cc(N)ccc3[n+]([O-])c2c1
SF (Cricetinae gen. sp. [1]): 100
SF (Cricetinae gen. sp. [2]): 100 and 98

Nc1ccc2nc3cc(Cl)ccc3nc2c1
SF (Cricetinae gen. sp. [1]): 100
SF (Cricetinae gen. sp. [2]): 0

Nc1ccc2nc3cc(Br)ccc3nc2c1
SF (Cricetinae gen. sp. [1]): 0
SF (Cricetinae gen. sp. [2]): 0

Nc1ccc2c(c1)[n+]([O-])c1ccc(Br)cc1[n+]2[O-]
SF (Cricetinae gen. sp. [3]): 64
SF (Cricetinae gen. sp. [1]): 0
SF (Cricetinae gen. sp. [4]): 3
SF (Cricetinae gen. sp. [2]): 12

[O-][n+]1c2ccc(Br)cc2[n+]([O-])c2ccc(O)cc21
SF (Cricetinae gen. sp. [1]): 0
SF (Cricetinae gen. sp. [2]): 80

Nc1ccc2c(c1)[n+]([O-])c1ccccc1[n+]2[O-]
SF (Cricetinae gen. sp. [3]): 64
SF (Cricetinae gen. sp. [1]): 0
SF (Cricetinae gen. sp. [4]): 19
SF (Cricetinae gen. sp. [2]): 2

[O-][n+]1c2ccc(Cl)cc2[n+]([O-])c2ccc(O)cc21
SF (Cricetinae gen. sp. [1]): 100
SF (Cricetinae gen. sp. [2]): 100

COc1ccc2c(c1)[n+]([O-])c1ccc(N)cc1[n+]2[O-]
SF (Cricetinae gen. sp. [1]): 23
SF (Cricetinae gen. sp. [2]): 87

Nc1ccc2c(c1)[n+]([O-])c1ccc(Cl)cc1[n+]2[O-]
SF (Cricetinae gen. sp. [3]): 26
SF (Cricetinae gen. sp. [1]): 0
SF (Cricetinae gen. sp. [4]): 3
SF (Cricetinae gen. sp. [2]): 0

Nc1ccc2nc3cc(C4OCCO4)ccc3nc2c1
SF (Cricetinae gen. sp. [1]): 100
SF (Cricetinae gen. sp. [2]): 100

Cc1ccc2nc3cc(O)ccc3nc2c1
SF (Cricetinae gen. sp. [1]): 100
SF (Cricetinae gen. sp. [2]): 100

[O-][n+]1c2ccccc2[n+]([O-])c2cc(O)ccc21
SF (Cricetinae gen. sp. [1]): 73
SF (Cricetinae gen. sp. [2]): 100

Cc1ccc2c(c1)[n+]([O-])c1ccc(N)cc1[n+]2[O-]
SF (Cricetinae gen. sp. [1]): 11
SF (Cricetinae gen. sp. [2]): 61

[O-][n+]1c2ccc(C3OCCO3)cc2[n+]([O-])c2ccc(O)cc21
SF (Cricetinae gen. sp. [5]): 5
SF (Cricetinae gen. sp. [1]): 100
SF (Cricetinae gen. sp. [2]): 100
SF (Cricetinae gen. sp. [6]): 100

COc1ccc2c(c1)[n+]([O-])c1ccc(O)cc1[n+]2[O-]
SF (Cricetinae gen. sp. [1]): 87
SF (Cricetinae gen. sp. [2]): 100

Cc1ccc2c(c1)[n+]([O-])c1ccc(O)cc1[n+]2[O-]
SF (Cricetinae gen. sp. [1]): 100
SF (Cricetinae gen. sp. [2]): 93

Oc1ccc2nc3cc(Br)ccc3nc2c1
SF (Cricetinae gen. sp. [1]): 100
SF (Cricetinae gen. sp. [2]): 100

O=Cc1ccc2nc3cc(O)ccc3nc2c1
SF (Cricetinae gen. sp. [1]): 100
SF (Cricetinae gen. sp. [2]): 98

Nc1ccc2c(c1)[n+]([O-])c1ccc([N+](=O)[O-])cc1[n+]2[O-]
SF (Cricetinae gen. sp. [3]): 58
SF (Cricetinae gen. sp. [1]): 2
SF (Cricetinae gen. sp. [4]): 65
SF (Cricetinae gen. sp. [2]): 1

Cc1ccc2nc3cc(N)ccc3nc2c1
SF (Cricetinae gen. sp. [1]): 100
SF (Cricetinae gen. sp. [2]): 98

Nc1ccc2c(c1)[n+]([O-])c1ccc(C3OCCO3)cc1[n+]2[O-]
SF (Cricetinae gen. sp. [3]): 86
SF (Cricetinae gen. sp. [5]): 36
SF (Cricetinae gen. sp. [1]): 0
SF (Cricetinae gen. sp. [4]): 1
SF (Cricetinae gen. sp. [2]): 14
SF (Cricetinae gen. sp. [6]): 100

Oc1ccc2nc3cc(Cl)ccc3nc2c1
SF (Cricetinae gen. sp. [1]): 100
SF (Cricetinae gen. sp. [2]): 100
